For this assay, the system named is Plasmodium berghei. The assay can be described thus: Antimalarial activity as survivor numbers at day 60 for drug-sensitive Plasmodium berghei infected mice (Mus musculus) after 72 hr. The class given is functional. The method, boiled down: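 Normal drug-sensitive P. berghei infection in mice. A single subcutaneous dose was given 72 h postinfection, dissolved or suspended in sesame or peanut oil. Groups were five animals (ten where indicated). Mice alive at 60 days postinfection were counted as "cured", without subinoculation confirmation. Toxic deaths on days 2–5 were recorded separately.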

The structures appear in SMILES notation.

The compound `Nc1nc(N)c2cc(S(=O)(=O)c3ccc4ccccc4c3)ccc2n1` showed a survivors at day 60 of 5.

Values taken from ChEMBL document CHEMBL1122803, “Folate antagonists. 22. Antimalarial and antibacterial effects of 2,4-diamino-6-quinazolinesulfonamides” (1984).
